Laboratory results published in ChEMBL document CHEMBL4368914, “Tricyclic Indazoles-A Novel Class of Selective Estrogen Receptor Degrader Antagonists” (J Med Chem, 2019).
Values after ≈ are worked out from the molar mass of the structure shown.

What was measured:
[1] = Stability in pH 10 deuterated buffer assessed as compound remaining after 8 days by 1H NMR spectroscopy; format: physicochemical; details: pH 10, 192 h
Summary of the method: (§1)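 Compound diluted from a 25 mM DMSO-d6 stock to a final 1 mM in each deuterated buffer. Followed by ¹H NMR (500 MHz, water suppression, 64 scans) and LC-MS at 0, 24, 72 and 192 h (8 days).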

[2] = Lipophilicity, log D of the compound at pH 7.4 by shake flask method; format: physicochemical; details: buffer
Summary of the method: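 Shake-flask measurement of logD at pH 7.4.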

[3] = Volume of distribution at steady state in rat at 0.5 mg/kg, iv or 1 mg/kg, po; format: ADME, organism-based; details: in vivo, read-out: Vdss
Summary of the method: (§2)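 Single IV dose of 0.5 mg/kg and oral dose of 1 mg/kg in rat and dog. Both routes were formulated in 5% DMSO:95% hydroxypropyl β-cyclodextrin (30% w/v), at 1 mL/kg IV and 4 mL/kg PO.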

[4] = Glutathione reactivity in human liver microsomes assessed as GSH trapping ratio of compound to clozapine; format: ADME, Microsome
Summary of the method: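 Glutathione trapping in human liver microsomes, expressed as a ratio to clozapine.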

[5] = AUC in dog at 1 mg/kg, po; format: ADME, organism-based, Canis lupus familiaris; details: in vivo; summary of the method: as §2
[6] = Apparent permeability in MDCK cells at 10 uM; format: ADME, cell-based, Canis lupus familiaris; details: dog
Summary of the method: (§3)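 Compound at 10 μM incubated on cultured Caco-2 or MDCK cells. Permeability was measured apical-to-basolateral and basolateral-to-apical, and efflux ratio was taken as (B to A)/(A to B).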

[7] = Oral bioavailability in dog at 1 mg/kg; format: ADME, organism-based, Canis lupus familiaris; details: in vivo; summary of the method: as §2
[8] = biological target: T1, Cytochrome P450 1A2 (Homo sapiens, UniProt P05177); assay: Inhibition of CYP1A2 in human liver microsomes; format: ADME
T1 sequence (P05177 whole entry): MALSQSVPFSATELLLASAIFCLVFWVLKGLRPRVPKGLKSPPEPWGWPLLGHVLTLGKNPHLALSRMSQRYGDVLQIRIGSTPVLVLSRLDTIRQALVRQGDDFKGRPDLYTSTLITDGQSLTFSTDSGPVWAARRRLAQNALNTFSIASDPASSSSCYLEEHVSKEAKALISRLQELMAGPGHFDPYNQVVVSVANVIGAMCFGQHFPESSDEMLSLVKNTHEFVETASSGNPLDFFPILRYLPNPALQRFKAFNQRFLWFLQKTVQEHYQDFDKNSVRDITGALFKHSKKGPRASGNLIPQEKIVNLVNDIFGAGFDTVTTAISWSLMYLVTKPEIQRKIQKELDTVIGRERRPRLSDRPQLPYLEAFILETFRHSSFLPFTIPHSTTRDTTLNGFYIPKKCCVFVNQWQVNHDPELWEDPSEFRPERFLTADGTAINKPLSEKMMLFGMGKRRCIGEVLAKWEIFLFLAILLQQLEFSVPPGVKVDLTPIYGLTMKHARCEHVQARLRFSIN
Summary of the method: (§4)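 High-throughput human liver microsome assay across a panel of five CYP isoforms, giving IC50.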

[9] = Fraction unbound in dog plasma by equilibrium dialysis; format: ADME, cell-free, Canis lupus familiaris
[10] = Intrinsic clearance in rat hepatocytes assessed per million cells; format: ADME, cell-based, Hepatocyte; details: read-out: CLH
Summary of the method: (§5)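 Rate of metabolism (µl/min/10⁶ cells) measured from DMSO stock in isolated hepatocytes diluted to 1x10⁶ cells/mL.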

[11] = AUC in rat at 1 mg/kg, po; format: ADME, organism-based; details: in vivo; summary of the method: as §2
[12] = Stability in pH 7.4 deuterated buffer assessed as compound remaining after 8 days by 1H NMR spectroscopy; format: physicochemical; details: pH 7.4, 192 h; summary of the method: as §1
[13] = Clearance in dog at 0.5 mg/kg, iv or 1 mg/kg, po; format: ADME, organism-based, Canis lupus familiaris; details: in vivo; summary of the method: as §2
[14] = Half life in dog at 0.5 mg/kg, iv or 1 mg/kg, po; format: ADME, organism-based, Canis lupus familiaris; details: in vivo; summary of the method: as §2
[15] = Oral bioavailability in rat at 1 mg/kg; format: ADME, organism-based; details: in vivo; summary of the method: as §2
[16] = Efflux ratio of apparent permeability in human Caco2 cells at 10 uM; format: ADME, cell-based; details: Caco-2; summary of the method: as §3
[17] = biological target: T2, Estrogen receptor (Homo sapiens, UniProt P03372); assay: Binding affinity to recombinant human GST-tagged ERalpha LBD expressed in baculovirus-infected insect cells by lantha screen assay
T2 sequence (P03372 whole entry): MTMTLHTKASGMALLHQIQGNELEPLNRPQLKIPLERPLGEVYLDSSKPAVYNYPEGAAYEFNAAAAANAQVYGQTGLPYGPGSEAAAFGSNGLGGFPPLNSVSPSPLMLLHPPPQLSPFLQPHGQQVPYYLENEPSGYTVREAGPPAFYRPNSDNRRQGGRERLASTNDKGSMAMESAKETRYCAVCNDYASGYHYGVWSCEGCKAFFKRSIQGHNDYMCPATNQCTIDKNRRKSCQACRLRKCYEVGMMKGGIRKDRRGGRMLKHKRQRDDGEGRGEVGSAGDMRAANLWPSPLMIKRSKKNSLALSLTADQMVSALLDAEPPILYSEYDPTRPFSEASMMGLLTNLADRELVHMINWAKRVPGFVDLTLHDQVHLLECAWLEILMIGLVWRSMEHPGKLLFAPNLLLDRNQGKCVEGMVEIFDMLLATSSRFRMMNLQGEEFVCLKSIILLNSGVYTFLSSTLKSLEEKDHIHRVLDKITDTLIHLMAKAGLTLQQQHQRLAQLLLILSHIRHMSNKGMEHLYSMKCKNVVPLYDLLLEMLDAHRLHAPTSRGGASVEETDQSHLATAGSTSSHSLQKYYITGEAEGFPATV

[18] = biological target: Cytochrome P450 2C19 (Homo sapiens, UniProt P33261); assay: Inhibition of CYP2C19 in human liver microsomes; format: ADME; summary of the method: as §4
[19] = Clearance in rat at 0.5 mg/kg, iv or 1 mg/kg, po; format: ADME, organism-based; details: in vivo; summary of the method: as §2
[20] = biological target: T2, Estrogen receptor; assay: Induction of ERalpha degradation in human MCF7 cells after 18 to 24 hrs by in multiplexed cell assay; format: cell-based
Summary of the method: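 MCF-7 cells were kept at 37 °C, 5% CO₂ in phenol red-free RPMI1640 with 5% charcoal-stripped FCS and 2 mmol/L glutamine. Compounds came from 10 mmol/L DMSO stocks.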

[21] = Fraction unbound in 10% human plasma by equilibrium dialysis; format: ADME, cell-free; details: 10% plasma
Summary of the method: (§6)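 Equilibrium dialysis from DMSO stock in 10% plasma, either Alderley Park Han Wistar rat plasma or human plasma.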

[22] = Stability in pH 4 deuterated buffer assessed as compound remaining after 8 days by 1H NMR spectroscopy; format: physicochemical; details: pH 4, 192 h; summary of the method: as §1
[23] = Volume of distribution at steady state in dog at 0.5 mg/kg, iv or 1 mg/kg, po; format: ADME, organism-based, Canis lupus familiaris; details: in vivo, read-out: Vdss; summary of the method: as §2
[24] = Intrinsic clearance in human hepatocytes assessed per million cells; format: ADME, cell-based, Hepatocyte; details: read-out: CLH; summary of the method: as §5
[25] = Apparent permeability in human Caco2 cells at 10 uM; format: ADME, cell-based; details: Caco-2; summary of the method: as §3
[26] = Fraction unbound in Alderley Park Han Wistar rat plasma by equilibrium dialysis; format: ADME, cell-free; summary of the method: as §6
[27] = Solubility of the compound in phosphate buffer at pH 7.4 after 24 hrs; format: physicochemical
Summary of the method: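 Solubility in aqueous phosphate buffer at pH 7.4 after 24 h at 25 °C.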

[28] = Efflux ratio of apparent permeability in MDCK cells at 10 uM; format: ADME, cell-based, Canis lupus familiaris; details: dog; summary of the method: as §3
[29] = Fraction unbound in mouse plasma by equilibrium dialysis; format: ADME, cell-free
[30] = Half life in rat at 0.5 mg/kg, iv or 1 mg/kg, po; format: ADME, organism-based; details: in vivo; summary of the method: as §2
[31] = biological target: Cytochrome P450 2D6 (Homo sapiens, UniProt P10635); assay: Inhibition of CYP2D6 in human liver microsomes; format: ADME; summary of the method: as §4
[32] = Intrinsic clearance in dog hepatocytes assessed per million cells; format: ADME, cell-based, Canis lupus familiaris, Hepatocyte; details: read-out: CLH; summary of the method: as §5
[33] = biological target: Cytochrome P450 2C9 (Homo sapiens, UniProt P11712); assay: Inhibition of CYP2C9 in human liver microsomes; format: ADME; summary of the method: as §4
[34] = biological target: Voltage-gated inwardly rectifying potassium channel KCNH2 (Homo sapiens, UniProt Q12809); assay: Inhibition of human ERG by plate based planar patch clamp assay
[35] = biological target: Cytochrome P450 3A4 (Homo sapiens, UniProt P08684); assay: Inhibition of CYP3A4 in human liver microsomes; format: ADME; summary of the method: as §4
Sequence of Cytochrome P450 3A4 (P08684 whole entry): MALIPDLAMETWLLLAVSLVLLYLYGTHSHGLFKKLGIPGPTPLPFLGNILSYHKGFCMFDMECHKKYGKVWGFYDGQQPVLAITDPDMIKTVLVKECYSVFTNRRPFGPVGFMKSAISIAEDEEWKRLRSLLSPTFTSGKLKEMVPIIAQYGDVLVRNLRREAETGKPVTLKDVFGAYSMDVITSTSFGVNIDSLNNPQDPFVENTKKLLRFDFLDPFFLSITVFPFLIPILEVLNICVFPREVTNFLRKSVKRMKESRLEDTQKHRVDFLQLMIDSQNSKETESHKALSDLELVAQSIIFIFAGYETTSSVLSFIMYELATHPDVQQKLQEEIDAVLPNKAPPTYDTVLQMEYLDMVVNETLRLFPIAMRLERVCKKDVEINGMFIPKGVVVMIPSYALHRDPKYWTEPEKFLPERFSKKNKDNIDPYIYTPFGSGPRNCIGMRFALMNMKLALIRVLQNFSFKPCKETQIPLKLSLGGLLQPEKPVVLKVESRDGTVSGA

Sequence of Cytochrome P450 2C19 (P33261 whole entry): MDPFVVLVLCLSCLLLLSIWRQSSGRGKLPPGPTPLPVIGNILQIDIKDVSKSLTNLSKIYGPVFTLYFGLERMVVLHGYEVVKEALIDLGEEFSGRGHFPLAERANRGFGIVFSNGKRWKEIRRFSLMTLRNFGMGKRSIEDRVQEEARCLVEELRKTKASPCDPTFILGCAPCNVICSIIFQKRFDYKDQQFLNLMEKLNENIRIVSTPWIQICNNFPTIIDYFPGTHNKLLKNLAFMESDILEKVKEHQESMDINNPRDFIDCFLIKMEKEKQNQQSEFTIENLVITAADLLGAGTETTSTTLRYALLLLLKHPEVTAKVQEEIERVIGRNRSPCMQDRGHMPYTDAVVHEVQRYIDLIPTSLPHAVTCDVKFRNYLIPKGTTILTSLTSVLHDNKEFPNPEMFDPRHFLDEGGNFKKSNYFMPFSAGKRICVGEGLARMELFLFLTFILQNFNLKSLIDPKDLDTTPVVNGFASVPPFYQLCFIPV
Sequence of Cytochrome P450 2D6 (P10635 whole entry): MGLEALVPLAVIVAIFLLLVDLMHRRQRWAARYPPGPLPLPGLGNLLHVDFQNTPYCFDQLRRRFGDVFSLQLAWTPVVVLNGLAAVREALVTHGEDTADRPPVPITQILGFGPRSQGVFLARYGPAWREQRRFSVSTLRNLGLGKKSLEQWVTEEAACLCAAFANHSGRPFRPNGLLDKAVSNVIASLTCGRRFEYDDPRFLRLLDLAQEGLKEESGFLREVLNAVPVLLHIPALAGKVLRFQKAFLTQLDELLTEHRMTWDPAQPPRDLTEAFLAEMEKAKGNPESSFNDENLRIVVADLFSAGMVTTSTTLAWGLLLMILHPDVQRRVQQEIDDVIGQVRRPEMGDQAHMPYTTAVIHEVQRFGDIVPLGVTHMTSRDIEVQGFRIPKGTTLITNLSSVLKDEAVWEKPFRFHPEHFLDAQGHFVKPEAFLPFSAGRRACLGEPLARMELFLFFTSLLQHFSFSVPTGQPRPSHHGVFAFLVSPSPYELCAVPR
Sequence of Voltage-gated inwardly rectifying potassium channel KCNH2 (Q12809 whole entry): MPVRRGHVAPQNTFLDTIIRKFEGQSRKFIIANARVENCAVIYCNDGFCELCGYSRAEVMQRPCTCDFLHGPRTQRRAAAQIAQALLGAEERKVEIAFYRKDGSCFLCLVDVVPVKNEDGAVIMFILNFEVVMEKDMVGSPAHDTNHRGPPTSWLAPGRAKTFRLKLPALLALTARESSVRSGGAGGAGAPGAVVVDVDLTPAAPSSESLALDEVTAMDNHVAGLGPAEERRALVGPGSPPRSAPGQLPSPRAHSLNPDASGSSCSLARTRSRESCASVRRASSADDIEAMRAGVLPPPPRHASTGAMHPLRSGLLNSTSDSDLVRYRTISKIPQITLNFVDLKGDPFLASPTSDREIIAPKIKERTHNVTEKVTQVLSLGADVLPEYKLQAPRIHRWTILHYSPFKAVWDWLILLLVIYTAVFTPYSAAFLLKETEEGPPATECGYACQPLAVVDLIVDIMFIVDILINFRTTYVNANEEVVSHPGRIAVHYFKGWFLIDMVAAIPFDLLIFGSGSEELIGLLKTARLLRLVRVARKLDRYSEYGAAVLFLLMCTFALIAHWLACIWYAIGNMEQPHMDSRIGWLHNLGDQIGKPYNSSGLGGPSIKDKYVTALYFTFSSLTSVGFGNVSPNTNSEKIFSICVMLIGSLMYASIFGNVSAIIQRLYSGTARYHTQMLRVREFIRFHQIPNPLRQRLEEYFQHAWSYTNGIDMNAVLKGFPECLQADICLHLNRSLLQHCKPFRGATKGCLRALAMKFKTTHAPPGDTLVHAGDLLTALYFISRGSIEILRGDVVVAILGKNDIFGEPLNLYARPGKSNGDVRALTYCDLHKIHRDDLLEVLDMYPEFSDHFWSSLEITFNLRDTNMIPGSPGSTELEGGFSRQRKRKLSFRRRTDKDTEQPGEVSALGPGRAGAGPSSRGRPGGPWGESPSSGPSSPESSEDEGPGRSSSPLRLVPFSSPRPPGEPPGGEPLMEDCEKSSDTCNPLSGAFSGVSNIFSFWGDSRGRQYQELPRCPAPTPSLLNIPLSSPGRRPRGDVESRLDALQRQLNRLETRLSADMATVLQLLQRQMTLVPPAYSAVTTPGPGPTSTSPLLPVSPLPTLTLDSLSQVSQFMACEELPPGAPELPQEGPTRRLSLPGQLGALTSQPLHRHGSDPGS
Sequence of Cytochrome P450 2C9 (P11712 whole entry): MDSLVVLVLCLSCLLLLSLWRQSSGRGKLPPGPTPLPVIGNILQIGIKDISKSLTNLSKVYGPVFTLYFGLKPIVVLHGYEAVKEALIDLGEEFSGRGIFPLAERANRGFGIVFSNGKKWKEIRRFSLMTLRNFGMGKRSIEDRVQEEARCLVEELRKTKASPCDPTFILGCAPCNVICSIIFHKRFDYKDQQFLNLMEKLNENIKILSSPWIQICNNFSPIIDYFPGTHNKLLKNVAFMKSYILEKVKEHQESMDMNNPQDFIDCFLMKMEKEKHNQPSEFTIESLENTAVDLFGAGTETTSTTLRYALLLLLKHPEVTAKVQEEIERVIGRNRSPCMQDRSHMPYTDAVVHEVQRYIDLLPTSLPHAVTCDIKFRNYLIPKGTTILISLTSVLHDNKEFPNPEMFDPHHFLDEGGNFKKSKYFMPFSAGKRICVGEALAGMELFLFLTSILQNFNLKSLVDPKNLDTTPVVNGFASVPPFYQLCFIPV

Compound	logD [2]	Vd [3]	Ratio [4]	AUC [5]	Papp at 10 µM [6]	bioavailability [7]	IC50 [8]	fraction unbound [9]	hepatocyte CLint [10]	AUC [11]	clearance [13]	half-life [14]	bioavailability [15]	efflux ratio at 10 µM [16]	IC50 [17]	IC50 [18]	IC50 [20]	fraction unbound [21]	hepatocyte CLint [24]	fraction unbound [26]	other results
COc1cc(/C=C/C(=O)O)ccc1[C@@H]1c2ccc3[nH]ncc3c2C[C@@H](C)N1CC(C)(F)F	2.5	1 L/kg	< 0.04	6.6 µM·h	8.4 ×10⁻⁶ cm/s	45%	> 30000 nM	0.0087	18 µL/min/1e6 cells	0.21 µM·h	2.8 mL/min/kg	6.8 h	51%	2.2	1 nM	> 30000 nM	1 nM	0.0092	5 µL/min/1e6 cells	0.022	Stability [1]: Stable; Stability [12]: Stable; clearance [19]: 32 mL/min/kg; Stability [22]: Stable; Vd [23]: 0.36 L/kg; Papp at 10 µM [25]: 6.2 ×10⁻⁶ cm/s; solubility at 24 h [27]: 810 µM (≈ 358 µg/mL); efflux ratio at 10 µM [28]: 1.7; fraction unbound [29]: 0.012; half-life [30]: 1.3 h; IC50 [31]: > 30000 nM; hepatocyte CLint [32]: 9.6 µL/min/1e6 cells
CC(C)CN1CCc2c(ccc3[nH]ncc23)[C@H]1c1ccc(/C=C/C(=O)O)cc1	1.9	–	< 0.04	–	–	–	–	–	10 µL/min/1e6 cells	–	–	–	–	–	25.1 nM	–	6.31 nM	0.07	51 µL/min/1e6 cells	0.036	–
COc1cc(/C=C/C(=O)O)ccc1[C@@H]1c2ccc3[nH]ncc3c2C[C@@H](C)N1CC(C)(C)F	2.2	–	< 0.04	–	–	–	–	–	17 µL/min/1e6 cells	–	–	–	–	–	1.58 nM	–	0.631 nM	0.0098	6 µL/min/1e6 cells	0.046	–
C[C@@H]1Cc2c(ccc3[nH]ncc23)[C@@](C)(c2c(F)cc(/C=C/C(=O)O)cc2F)N1CC(C)(C)F	2.9	–	< 0.04	–	–	–	–	–	12 µL/min/1e6 cells	–	–	–	–	–	0.398 nM	–	0.631 nM	0.0033	10 µL/min/1e6 cells	0.0023	–

Continued, in another order:

logD [2]	Vd [3]	Ratio [4]	AUC [5]	Papp at 10 µM [6]	bioavailability [7]	IC50 [8]	fraction unbound [9]	hepatocyte CLint [10]	AUC [11]	clearance [13]	half-life [14]	bioavailability [15]	efflux ratio at 10 µM [16]	IC50 [17]	IC50 [18]	IC50 [20]	fraction unbound [21]	hepatocyte CLint [24]	fraction unbound [26]	Compound	other results
2	–	< 0.04	–	–	–	–	–	6 µL/min/1e6 cells	–	–	–	–	–	20 nM	–	1.58 nM	0.036	93 µL/min/1e6 cells	0.066	CC(C)CN1[C@H](c2ccc(/C=C/C(=O)O)cc2)c2ccc3[nH]ncc3c2CC1(C)C	–
2.3	1.6 L/kg	< 0.04	3 µM·h	10 ×10⁻⁶ cm/s	36%	> 30000 nM	0.0062	18 µL/min/1e6 cells	0.57 µM·h	5.4 mL/min/kg	4.8 h	16%	2.6	0.398 nM	> 30000 nM	0.398 nM	0.011	8 µL/min/1e6 cells	0.013	C[C@@H]1Cc2c(ccc3[nH]ncc23)[C@@H](c2c(F)cc(/C=C/C(=O)O)cc2F)N1CC(C)(F)F	IC50 [33]: 6600 nM; clearance [19]: 26 mL/min/kg; Vd [23]: 0.63 L/kg; Papp at 10 µM [25]: 5.8 ×10⁻⁶ cm/s; IC50 [34]: > 100000 nM; IC50 [35]: > 30000 nM; solubility at 24 h [27]: 760 µM (≈ 340 µg/mL); efflux ratio at 10 µM [28]: 1.3; fraction unbound [29]: 0.021; half-life [30]: 3.7 h; IC50 [31]: > 30000 nM; hepatocyte CLint [32]: 7.1 µL/min/1e6 cells
